Consider five compounds from ChEMBL document CHEMBL1268950, “Fluorescent-tagged sp2-iminosugars with potent β-glucosidase inhibitory activity” (Bioorg Med Chem, 2010).

The target in assay [1] is T1, Uncharacterized protein (Sus scrofa, UniProt I3LIR5).
T1 sequence (I3LIR5 whole entry): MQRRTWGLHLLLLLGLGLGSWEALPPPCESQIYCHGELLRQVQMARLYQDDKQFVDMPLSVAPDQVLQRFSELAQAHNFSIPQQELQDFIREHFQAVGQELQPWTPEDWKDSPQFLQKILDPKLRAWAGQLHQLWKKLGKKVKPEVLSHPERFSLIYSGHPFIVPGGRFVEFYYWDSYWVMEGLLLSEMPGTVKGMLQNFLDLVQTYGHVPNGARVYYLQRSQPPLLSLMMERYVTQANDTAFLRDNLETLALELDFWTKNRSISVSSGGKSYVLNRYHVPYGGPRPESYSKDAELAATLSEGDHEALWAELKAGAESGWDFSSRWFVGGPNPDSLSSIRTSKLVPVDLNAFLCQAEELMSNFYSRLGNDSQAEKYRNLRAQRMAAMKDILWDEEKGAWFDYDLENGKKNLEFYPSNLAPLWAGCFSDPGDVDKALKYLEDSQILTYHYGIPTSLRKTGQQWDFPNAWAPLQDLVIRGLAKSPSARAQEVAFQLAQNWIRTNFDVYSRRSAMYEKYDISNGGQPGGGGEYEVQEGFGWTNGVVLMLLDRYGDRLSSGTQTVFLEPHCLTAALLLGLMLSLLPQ
As to the kind of experiment: Inhibition of pig kidney trehalase at 2 mM after 10 to 30 mins.

A short description of assay [2]: Inhibition of almond beta-glucosidase at pH 7.3 after 10 to 30 mins. Details: species or system Prunus dulcis.
Assay [3] is described as follows: Inhibition of Aspergillus niger amyloglucosidase at 2 mM after 10 to 30 mins.
A short description of assay [4]: Inhibition of Penicillium decumbens naringinase after 10 to 30 mins.
In assay [5] the target is Oligo-1,6-glucosidase IMA1 (Saccharomyces cerevisiae S288c) (UniProt P53051). Put plainly: Inhibition of yeast isomaltase at 2 mM after 10 to 30 mins.
Sequence of Oligo-1,6-glucosidase IMA1 (Saccharomyces cerevisiae S288c) (P53051 whole entry): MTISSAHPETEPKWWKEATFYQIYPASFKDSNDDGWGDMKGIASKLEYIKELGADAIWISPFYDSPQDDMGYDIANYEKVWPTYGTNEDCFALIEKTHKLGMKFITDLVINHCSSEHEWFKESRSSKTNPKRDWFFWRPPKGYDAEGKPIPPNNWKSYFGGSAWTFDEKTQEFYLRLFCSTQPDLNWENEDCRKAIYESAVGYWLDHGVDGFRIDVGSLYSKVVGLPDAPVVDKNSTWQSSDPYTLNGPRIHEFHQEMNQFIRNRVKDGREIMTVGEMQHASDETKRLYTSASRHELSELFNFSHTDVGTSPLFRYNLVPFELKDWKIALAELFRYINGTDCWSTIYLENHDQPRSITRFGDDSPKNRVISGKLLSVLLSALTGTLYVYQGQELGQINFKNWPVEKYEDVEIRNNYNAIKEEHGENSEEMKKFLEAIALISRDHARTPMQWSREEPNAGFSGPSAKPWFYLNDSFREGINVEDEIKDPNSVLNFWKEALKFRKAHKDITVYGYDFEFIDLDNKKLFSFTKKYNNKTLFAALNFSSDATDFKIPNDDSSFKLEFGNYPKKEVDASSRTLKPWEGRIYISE
Assay [6] concerns the target Alpha-galactosidase (Coffea arabica) (UniProt Q42656). Put plainly: Inhibition of green coffee bean alpha-galactosidase at 2 mM after 10 to 30 mins.
A short description of assay [7]: Inhibition of jack beans alpha-mannosidase after 10 to 30 mins. Also noted: species or system Canavalia ensiformis.
The nature of assay [8]: Inhibition of Helix pomatia beta-mannosidase after 10 to 30 mins.
The target in assay [9] is T2, Alpha-glucosidase MAL12 (Saccharomyces cerevisiae S288c, UniProt P53341). Put plainly: Inhibition of yeast alpha-glucosidase after 10 to 30 mins.
T2 sequence (P53341 whole entry): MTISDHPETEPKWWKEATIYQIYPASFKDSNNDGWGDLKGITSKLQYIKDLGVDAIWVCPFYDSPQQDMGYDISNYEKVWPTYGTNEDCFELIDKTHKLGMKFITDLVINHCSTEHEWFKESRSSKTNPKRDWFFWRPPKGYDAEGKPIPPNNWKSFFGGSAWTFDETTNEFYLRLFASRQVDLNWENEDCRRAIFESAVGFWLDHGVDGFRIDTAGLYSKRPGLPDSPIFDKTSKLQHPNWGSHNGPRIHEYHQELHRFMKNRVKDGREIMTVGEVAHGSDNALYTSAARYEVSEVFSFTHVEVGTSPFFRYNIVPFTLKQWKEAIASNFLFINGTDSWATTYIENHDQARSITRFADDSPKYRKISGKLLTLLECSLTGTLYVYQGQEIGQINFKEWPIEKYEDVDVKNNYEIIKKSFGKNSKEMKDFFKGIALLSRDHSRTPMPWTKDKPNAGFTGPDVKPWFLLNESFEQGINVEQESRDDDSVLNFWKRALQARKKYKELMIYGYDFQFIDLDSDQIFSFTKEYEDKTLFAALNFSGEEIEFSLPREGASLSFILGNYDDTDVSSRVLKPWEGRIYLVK
Assay [10] is described as follows: Inhibition of jack beans alpha-mannosidase at 2 mM after 10 to 30 mins. Also noted: species or system Canavalia ensiformis.
The nature of assay [11]: Binding affinity to almond beta-glucosidase by FRET assay. Details: species or system Prunus dulcis. An outline of the steps: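 Direct titration: almond β-glucosidase 1.25 µM in 0.05 M potassium phosphate pH 7.3, 37 °C. Inhibitor stock (50 µM, made in the enzyme solution) added portion-wise to ~6 µM. Excitation 280 nm. Tryptophan emission read at 339 nm and dansyl emission at 515 nm at 10–15 ratios. Kd from least-squares fit to a 1:1 model. Reverse titration (enzyme into 1.0 µM inhibitor, 515 nm) gave confirmation.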

The target of assay [12] is T1, Uncharacterized protein. Put plainly: Inhibition of pig kidney trehalase after 10 to 30 mins.
The target in assay [13] is T2, Alpha-glucosidase MAL12. Put plainly: Inhibition of yeast alpha-glucosidase at 2 mM after 10 to 30 mins.
The nature of assay [14]: Inhibition of Aspergillus niger amyloglucosidase after 10 to 30 mins.
In the next assay the target is T3, Glucosylceramidase (Bos taurus, UniProt Q2KHZ8).
T3 sequence (Q2KHZ8 whole entry): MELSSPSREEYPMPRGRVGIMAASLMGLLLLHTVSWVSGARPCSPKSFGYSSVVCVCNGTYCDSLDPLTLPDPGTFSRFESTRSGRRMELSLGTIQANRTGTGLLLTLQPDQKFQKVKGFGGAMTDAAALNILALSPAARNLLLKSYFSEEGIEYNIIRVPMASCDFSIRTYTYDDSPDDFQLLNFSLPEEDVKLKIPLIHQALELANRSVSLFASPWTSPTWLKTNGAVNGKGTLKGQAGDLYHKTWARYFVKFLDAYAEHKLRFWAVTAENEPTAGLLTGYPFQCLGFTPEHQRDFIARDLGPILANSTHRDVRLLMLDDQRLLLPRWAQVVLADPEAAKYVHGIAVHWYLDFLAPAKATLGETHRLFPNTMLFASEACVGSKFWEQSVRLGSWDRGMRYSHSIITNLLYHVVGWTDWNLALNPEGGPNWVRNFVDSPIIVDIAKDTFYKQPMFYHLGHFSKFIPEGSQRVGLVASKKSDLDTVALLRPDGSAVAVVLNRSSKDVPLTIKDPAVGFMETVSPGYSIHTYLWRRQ
Put plainly: Inhibition of bovine liver beta-glucosidase at 2 mM after 10 to 30 mins.

Assay [15] in a line: Inhibition of Helix pomatia beta-mannosidase at 2 mM after 10 to 30 mins.

Activity calls are given as the source filed them. The calls are words filed in the database; no cut-off is given here.

Sequence of Alpha-galactosidase (Coffea arabica) (Q42656 16-378 limits assumed): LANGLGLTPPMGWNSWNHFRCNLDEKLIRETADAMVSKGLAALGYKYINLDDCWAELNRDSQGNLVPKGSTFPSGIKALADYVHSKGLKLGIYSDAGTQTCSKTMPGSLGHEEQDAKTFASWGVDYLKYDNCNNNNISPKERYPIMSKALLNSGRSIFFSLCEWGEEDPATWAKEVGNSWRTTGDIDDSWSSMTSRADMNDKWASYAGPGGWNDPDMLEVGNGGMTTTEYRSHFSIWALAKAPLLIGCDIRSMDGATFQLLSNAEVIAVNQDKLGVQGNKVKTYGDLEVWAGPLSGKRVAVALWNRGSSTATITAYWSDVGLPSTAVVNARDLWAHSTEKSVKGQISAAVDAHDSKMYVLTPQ

Broadly, the Ki is a measure of affinity in units of concentration, obtained from inhibition or displacement. Take `CN(C)c1ccc(-c2cnc(-c3ccc(S(=O)(=O)NCCCC/N=C4\SC[C@@H]5[C@@H](O)[C@H](O)[C@@H](O)[C@@H](O)N45)cc3)o2)cc1`: the Ki entry on Uncharacterized protein [1] is “Not Active”; in assay [2], 0.55 µM; in assay [3], “Not Active”; in assay [4], 1.2 µM; in assay [7], 235 µM; in assay [8] (read-out: Ki) it was 522 µM. The compound further returned a Ki on Alpha-glucosidase MAL12 [9] of 714 µM. The inhibition entry in assay [5] and in assay [6] was “inactive” each time.
What is called Kd is the free concentration of one partner at which half of the binding sites on the other are occupied at equilibrium, for simple one-to-one binding. Low readings indicate tighter binding, high ones weaker binding. As for `CN(C)c1cccc2c(S(=O)(=O)NCCCC/N=C3\SC[C@@H]4[C@@H](O)[C@H](O)[C@@H](O)[C@@H](O)N34)cccc12`, the Ki in [2] is 0.36 µM; in assay [3], “Not Active”; in assay [10] it was “Not Active”; in assay [4], 0.21 µM; on Uncharacterized protein [12], 293 µM; in assay [8] (read-out: Ki), 387 µM. Further, the Ki at Alpha-glucosidase MAL12 [9] came to 246 µM. In addition, the inhibition entry in [5] and in assay [6] was “inactive” each time. In [11], this compound returned a Kd of 0.2 µM.
As for `CCCCCCCC/N=C1\SC[C@@H]2[C@@H](O)[C@H](O)[C@@H](O)[C@@H](O)N12`, the Ki is 0.76 µM in assay [2]; “Not Active” in [10]; 0.23 µM in assay [4]; 13.4 µM on Uncharacterized protein [12]; “Not Active” on Alpha-glucosidase MAL12 [13]; “Not Active” in assay [8]. Moreover, the inhibition result in [5] and in assay [6] was “inactive” each time.
On to `CCN(CC)c1ccc2cc(C(=O)NCCCC/N=C3\SC[C@@H]4[C@@H](O)[C@H](O)[C@@H](O)[C@@H](O)N34)c(=O)oc2c1`, for which the Ki in assay [2] stood at 0.45 µM; in [4], 0.072 µM; at Uncharacterized protein [12], 28.2 µM; in [7], 199 µM; in assay [14] it was 167 µM; in [8] (read-out: Ki), 11 µM. This compound also displayed a Ki at Alpha-glucosidase MAL12 [9] of 313 µM. In addition, the inhibition result in [5] and in assay [6] was “inactive” each time.
Turning to `Cl.NCCCC/N=C1\SC[C@@H]2[C@@H](O)[C@H](O)[C@@H](O)[C@@H](O)N12`, the Ki was 12.8 µM in assay [2]; “Not Active” in assay [3]; “Not Active” in assay [10]; 1.8 µM in [4]; “Not Active” on Glucosylceramidase; 116 µM at Uncharacterized protein [12]. Moreover, the Ki result (on Alpha-glucosidase MAL12 [13]; in assay [15]) was “Not Active” in each case. Also, the inhibition entry in [5] and in assay [6] was “inactive” throughout.
